Source: PubChem BioAssay
This is a sample that favours compounds with a hit; in the whole collection about 4.1% have one here.
NF-kB neuron act = compounds increasing NF-kB expression in human neuronal cells. 190,000 compounds, 1.6% hits. NF-kB reporter expression; active compounds read high. fold change at 12.5 µM; in the data active = fold change above about 3.3
APP 5'UTR act = APP 5'UTR luciferase reporter activation; SH-SY5Y APP 5'UTR luciferase reporter, luminescence; zero percent = DMSO vehicle wells; activation, % at 2 µM; 190,000 compounds, 1% hits; AID 1276;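 active = activation above a set limit, based on mean plus 3 SD of controls, cut at about 140% in these data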
FLuc stim CS = firefly luciferase counter-screen for stimulation assays; AID 1027; activation factor at 10 µM; ATPlite luciferase biochemical, luminescence, 10 min; 0 = ATP-free wells, 1 = DMSO control; 200,000 tested, under 10 active; P08659;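 active = luciferase activation factor, scaled between plate controls, of at least 2 with compound at 10 µM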
Target sequence (P08659 whole entry, looked up): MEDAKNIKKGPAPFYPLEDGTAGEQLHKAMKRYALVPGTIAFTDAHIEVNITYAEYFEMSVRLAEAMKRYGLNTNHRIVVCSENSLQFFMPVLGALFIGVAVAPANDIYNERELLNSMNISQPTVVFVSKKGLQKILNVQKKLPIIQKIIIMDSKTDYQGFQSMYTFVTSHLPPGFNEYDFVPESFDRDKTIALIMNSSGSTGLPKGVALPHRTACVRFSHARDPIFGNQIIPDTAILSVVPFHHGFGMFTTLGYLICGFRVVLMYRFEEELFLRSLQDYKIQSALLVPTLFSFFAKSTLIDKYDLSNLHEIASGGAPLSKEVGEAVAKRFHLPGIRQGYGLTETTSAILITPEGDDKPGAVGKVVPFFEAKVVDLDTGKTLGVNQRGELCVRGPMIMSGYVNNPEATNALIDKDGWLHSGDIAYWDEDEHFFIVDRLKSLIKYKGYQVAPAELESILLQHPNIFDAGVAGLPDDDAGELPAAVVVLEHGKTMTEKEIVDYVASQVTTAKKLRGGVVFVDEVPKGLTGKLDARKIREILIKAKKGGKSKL
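Material: Luciferase/luciferin reagent mix | Doses: Test compounds dosed from 2 mM stocks in 100% DMSO | Timing: 10 min incubation after luciferase reagent addition, room temperature | Measured by: Luminescence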
STAT1 act = activators of IFN-gamma induced STAT1 signaling; NIH 3T3 STAT1-luciferase reporter, luminescence; 100% = IFN-gamma alone, no compound; 200,000 compounds, 2.6% hits; AID 932; activation (% of control), % at 5.5 µM;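 active = activation above the screen-wide mean activation plus 3 SD, cut at about 130% in these data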
FLuc inhib CS = Photinus pyralis luciferase inhibition counter-screen. P08659. ATPLite firefly luciferase biochemical luminescence, 10 min. 200,000 compounds, 1.5% hits. inhibition, % at 10 µM;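 active = inhibition above about 50% when tested at 10 µM, limit read from the data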
Large screens that a line does not name were inactive.

CCSc1nc2[nH]ncc2c(=O)[nH]1	none
COc1ccc(C(=O)Nc2ccc(N3CCCCC3)cc2)cc1Br	none
CCc1cccc2c(C(=O)COC(=O)c3c(C)noc3C)c[nH]c12	none
CC1(C)N=C(N)N=C(N)N1c1ccc(F)cc1F	none
Cc1nc(Sc2nnnn2C)c2c3c(sc2n1)CCC3	NF-kB neuron act 12
O=c1c(F)cn(C2CCCO2)c(=O)n1Cc1ccc(Cl)cc1 (stereo not drawn)	none (no result: NF-kB neuron act)
CCOC(=O)/C(=C\c1cccc(O)c1)c1nc2sc(C)c(C)c2c(=O)[nH]1	none
Nc1cc(-c2nc3ncccc3o2)ccc1Cl	STAT1 act 129.9
Cc1ccc(C(=O)Nc2ccc(N3CCCC3)cc2)cc1	STAT1 act 140
COc1cccc(C(=O)Nc2cccc(SC)c2)c1	STAT1 act 129
COc1ccc(/C=N/N=C(\N)c2nonc2N)cc1	NF-kB neuron act 9.4, APP 5'UTR act 191, FLuc inhib CS 52
CC(C)CCn1c(O)c(N=NC(=O)Cn2ccc(C(F)(F)F)n2)c2ccccc21	none
CCCNC(=O)c1cc2c(C(F)(F)F)nn(C)c2s1	none
CCCC(=O)Nc1nc2ccc3nc(C)sc3c2s1	none
COc1ccc(N=C2S/C(=C\c3cc(C)n(C)c3C)C(=O)N2CC(C)C)cc1	none
CC(C)CNC(=O)COc1ccccc1[N+](=O)[O-]	none
S=C(Nc1ccccc1)c1nc2ccccc2s1	STAT1 act 138
COc1ccc(C(=O)Nn2c(SCC(=O)NCC3CCCO3)nc3ccccc3c2=O)cc1 (stereo not drawn)	FLuc inhib CS 82
c1ccc(-c2noc(-c3ccc4ccccc4c3)n2)nc1	FLuc inhib CS 96.5
O=C(CCSc1ccc(Cl)cc1)Nc1cccnc1	NF-kB neuron act 7.65
C=CCNCc1cccn1-c1ccccc1	none
Cc1nc2cc(Nc3ccncc3)ccc2s1	none
Cc1cc(=O)n2[nH]c(-c3ccc(Cl)cc3)cc2n1	STAT1 act 143.2
COc1ccc(C2C=C(c3ccc(Br)s3)Nc3ncnn32)cc1OC (stereo not drawn)	none
COc1ccccc1N/C=C/c1onc(C)c1[N+](=O)[O-]	APP 5'UTR act 141.9, FLuc inhib CS 59.4
CCN1CCN(Cc2ccc(NC(=O)Nc3ccccc3Cl)cc2)CC1	APP 5'UTR act 140.6, FLuc inhib CS 65.8
Brc1c(CSc2nc3ccccc3s2)nc2ncccn12	NF-kB neuron act 4.5, STAT1 act 133
O=C(Nc1nc2ccccc2s1)c1ccc(F)cc1	NF-kB neuron act 9, APP 5'UTR act 173, FLuc inhib CS 64
COCCNC(=O)/C(C#N)=C/c1cc(C)n(C2CCCCC2)c1C	APP 5'UTR act 144.5, STAT1 act 134.5, FLuc inhib CS 71.8
COc1ccc(-c2[nH]ncc2N=Nc2ccccc2)cc1	STAT1 act 129.8
CN(C)/N=C/c1ccc(N2CCOCC2)cc1	FLuc inhib CS 63
Cc1cccc(NC(=O)c2ccc(NC(C)c3ccccc3)c([N+](=O)[O-])c2)n1 (stereo not drawn)	none (no result: NF-kB neuron act)
O=C(/C=C/c1cc([N+](=O)[O-])ccc1OC(F)F)Nc1cccc(OC(F)F)c1	none
Cc1ccc(NC(=S)Nc2ccc(F)cc2)c(C)c1	none
Cc1nn(C(C)C(=O)NNC(=S)Nc2ccc(F)cc2)c(C)c1[N+](=O)[O-] (stereo not drawn)	none
O=C(N/N=C/c1ccc2cccnc2c1)c1ccco1	NF-kB neuron act 3.51, APP 5'UTR act 166.4, FLuc inhib CS 87.9
COc1cccc(/C=N/N2CCOCC2)c1O	FLuc inhib CS 63
Cc1ccc2cn[nH]c2c1[N+](=O)[O-]	none
Cc1ccc(/C(N)=N/OC(=O)c2ccc(Cl)cc2Cl)cc1	APP 5'UTR act 154, STAT1 act 140, FLuc inhib CS 75
COc1ccccc1C(=O)Nc1ccccn1	STAT1 act 132.5
O=C(Nc1nc2ccccc2[nH]1)C12CC3CC(CC(C3)C1)C2	STAT1 act 132, FLuc inhib CS 50
Cc1c(C)c2ccc(OS(C)(=O)=O)c(C)c2oc1=O	none
O=C(Nc1ccc(Cl)cn1)c1cc2ccccc2o1	NF-kB neuron act 9.2, APP 5'UTR act 205, FLuc inhib CS 64
Nc1ccc(Oc2cccc(Oc3ccc(N)cc3)c2)cc1	none
Cc1ccc(S(=O)(=O)Oc2ccc(N3C(=O)C4C5CCC(C5)C4C3=O)cc2)cc1 (stereo not drawn)	none
NC(=O)C1CCN(c2ncnc3c(-c4ccccc4)nsc23)CC1	STAT1 act 138.6
CSc1nsc(SCC(=O)N2CCCCC2)n1	STAT1 act 130
O=C(C1Cc2ccccc2CN1S(=O)(=O)c1cccs1)N1CCCCC1 (stereo not drawn)	none
O=C(N/N=C/C=C\c1ccccc1[N+](=O)[O-])c1cccs1	NF-kB neuron act 5.2
O=C1CC(c2ccccc2)CC(O)=C1C=Nc1ccc(O)cc1 (stereo not drawn)	STAT1 act 132.3
CCOC(=O)C(=O)c1c(-c2ccc(C)cc2)nc2ccccn12	none
CCCNC(=O)c1ccc(C2SCC(=O)N2CCc2ccccc2)cc1 (stereo not drawn)	none
CNC(=S)N/N=C/c1c(C)nn(-c2ccccc2)c1Cl	none
CC(C)(C)/C(O)=C/c1nc2ccccc2[nH]c1=O	none
Cc1nc2ccc(NC(=O)c3sccc3C)cc2s1	NF-kB neuron act 4.7, APP 5'UTR act 163, STAT1 act 143
CCOC(=O)c1c(C)nc(C)c(C(=O)OCC)c1-c1ccc(O)c(OC)c1	NF-kB neuron act 3.8
CN(C)CC(C)(C)CNC(C(=O)Nc1ccc(Cl)cc1C(F)(F)F)c1ccccc1 (stereo not drawn)	none
CCOC(=O)c1cnc(SC)nc1Oc1cccc(NS(=O)(=O)c2ccc(C)cc2)c1	none
COC(=O)c1cccc(Cn2c(Cl)c(/C=N/NC(=O)c3ccccc3Cl)sc2=O)c1	none
CC(C)(C)c1cc(C(=O)N2CCN(c3ncccn3)CC2)ccn1	NF-kB neuron act 4.79
Cc1cc2cc(C)c3nnc(SCC(=O)N4CCc5ccccc54)n3c2cc1C	none
CCCCCc1ccc(-c2ccc(/C=C/C(=O)O)cc2)nc1	NF-kB neuron act 4.57, FLuc inhib CS 78.1
Cc1nc2ccccc2nc(=O)c1NNc1ccccc1	STAT1 act 129.3
CCOC(=O)C1=C2NC(=O)c3ccccc3N2C(=O)C1	none
O=C1CCCC/C1=C/Nc1ccc2c(c1)OCO2	STAT1 act 140.7
CCC(C)/C=C/C1=CC2=C(Cl)C(=O)C3(C)OC(=O)C(C(=O)C(C)C(C)O)C3C2=CO1 (stereo not drawn)	none
Cc1cc(/C=C(\C#N)C(=O)O)c(C)n1C1CC1	none
Cc1oc(-c2ccccc2)cc1C(=O)Nc1ccc2ccccc2c1	none
Cc1cccc2c1[nH]c1nc(N/N=C\c3ccco3)nnc12	none
COC(=O)c1cccc(NC(=O)/C=C/c2ccc3c(c2)OCO3)c1	FLuc inhib CS 69.2
Cc1ccc(NC(=O)N2CCc3ccccc3C2)cc1	NF-kB neuron act 3.45, STAT1 act 147.7
Cc1cc(C(=O)COC(=O)c2ccc[nH]c2=O)c(C)n1C1CC1	FLuc inhib CS 64.0
O=C(NC(c1ccccc1)c1ccccc1)c1ccc(S(=O)(=O)C(F)F)cc1	none
C=CCNC(=O)c1c(Br)cnn1-c1ccc(C)cc1	STAT1 act 147.4
O=C(NC(=S)Nc1nc2c(ccc3ccccc32)s1)c1cccs1	none
O=C1c2ccccc2C(=O)N1Cc1cc(-c2ccccc2)no1	none
COc1nccc(-c2ccc(F)cc2)c1C#N	none
